Active and inactive are the calls of the source. The rule behind the calls is not given here.

Experiment [1] addresses Human immunodeficiency virus type 1 reverse transcriptase (Human immunodeficiency virus 1) (UniProt Q72547). Kind of experiment: Inhibition of HIV1 reverse transcriptase by ELISA.
Experiment [2] addresses Tyrosine-protein kinase Lck (Homo sapiens) (UniProt P06239). Description: Inhibition of p56lck by ELISA.
For experiment [3], the system named is Radical scavenging activity. Description: Antioxidant activity assessed as DPPH free radical scavenging activity at 50 ug/mL. It counts as functional. The method in brief: (§1)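 Ethanolic sample (1 mg/mL stock) is mixed with DPPH (1 mM stock) in EtOH, shaken briefly, and held at room temperature in the dark for 30 min. Radical scavenging is read as absorbance at 517 nm of sample versus control. Results are reported at the listed concentrations in µg/mL.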

In experiment [4] the test system is Radical scavenging activity. Description: Antioxidant activity assessed as DPPH free radical scavenging activity at 25 ug/mL. Type of experiment: functional. An outline of the steps: as §1
A short description of experiment [5]: Antioxidant activity assessed as inhibition of linolenic acid peroxidation at 37 ug/mL by TBARS assay. Type of experiment: functional. An outline of the steps:
(§2)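 Linolenic acid methyl ester (70 mM stock in EtOH) is oxidized with sample (1 or 0.2 mg/mL ethanolic stock) in 50 mM phosphate buffer pH 7.2 with SDS and FeSO4 in 0.025 M HCl. Incubation is 50 °C for 30 min, then covered at 60 °C for 30 min, then room temperature for 4 min. Readout is A532 minus A600, with % inhibition calculated against sample blank, control and blank.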

In experiment [6] the test system is Radical scavenging activity. Kind of experiment: Antioxidant activity assessed as DPPH free radical scavenging activity at 500 ug/mL. Type of experiment: functional. The method in brief:
as §1

The test system of experiment [7] is Radical scavenging activity. Description: Antioxidant activity assessed as DPPH free radical scavenging activity at 100 ug/mL. It counts as functional. The method in brief:
as §1

Experiment [8] relates to Radical scavenging activity. Description: Antioxidant activity assessed as DPPH free radical scavenging activity at 5 ug/mL. It counts as functional. The method in brief:
as §1

A short description of experiment [9]: Antioxidant activity assessed as inhibition of linolenic acid peroxidation at 7.4 ug/mL by TBARS assay. It counts as functional. An outline of the steps:
as §2

Tyrosine-protein kinase Lck (Homo sapiens), sequence (P06239 2-509 limits assumed): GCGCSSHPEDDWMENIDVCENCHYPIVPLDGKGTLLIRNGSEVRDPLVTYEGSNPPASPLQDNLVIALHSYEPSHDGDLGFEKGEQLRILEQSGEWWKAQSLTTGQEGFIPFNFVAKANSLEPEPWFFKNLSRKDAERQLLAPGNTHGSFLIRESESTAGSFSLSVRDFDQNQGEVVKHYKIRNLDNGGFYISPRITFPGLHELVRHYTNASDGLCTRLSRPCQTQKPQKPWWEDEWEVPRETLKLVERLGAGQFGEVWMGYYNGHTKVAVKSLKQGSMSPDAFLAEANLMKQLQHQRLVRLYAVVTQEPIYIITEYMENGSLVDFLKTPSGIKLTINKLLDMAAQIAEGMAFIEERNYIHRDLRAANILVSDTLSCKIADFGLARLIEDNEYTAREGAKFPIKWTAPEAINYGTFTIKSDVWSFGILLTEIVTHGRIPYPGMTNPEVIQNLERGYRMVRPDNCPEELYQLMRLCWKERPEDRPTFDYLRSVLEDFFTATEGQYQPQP

`CC(C)(O)C1Cc2cc(O)ccc2O1` (centres undefined): the outcome in experiment [1] and in experiment [2] was inactive. The Activity in [3] came to 89.1%; in experiment [4], 85.8%; in experiment [6], 90.4%; in experiment [7] it was 90.2%; in [8] it was 35.3%. In experiment [5], the inhibition turned out to be 15.9%.

In the case of `CC1(C)Oc2ccc(O)cc2CC1O` (centres undefined), the outcome in experiment [1] and in experiment [2] was inactive. The inhibition is -9.8% in experiment [9] and 9.2% in experiment [5]. In addition, the Activity in experiment [3] turned out to be 85.1%; in [4], 72.9%; in [6], 89.9%; in experiment [7], 89.1%; in experiment [8], 25.7%.

With `CC(C)(O)C(O)Cc1cc(O)ccc1O` (centres undefined), the results for the inhibition in [9] and in experiment [5] were 2% and 16.6%, respectively. Further, the Activity in [3] is 90.7%; in experiment [4], 90.2%; in experiment [6], 82.9%; in experiment [7], 89.9%.

As for `CC(C)=C(CCC(=O)O)C(=O)O`, the result in experiment [1] and in experiment [2] was inactive. Besides, the inhibition in experiment [9] was -9%. In addition, the Activity was -0.5% in experiment [3], 15.3% in [6] and 3.8% in experiment [7].

As to `C=C(C)C(CCC(=O)OC)C(=O)O` (centres undefined), the inhibition in experiment [9] was -8.6%. Further, the Activity in experiment [3] was determined as 3.4%; in experiment [6] it was 35.1%; in experiment [7], 10.3%.

Regarding `C=C(C)C1Cc2c(O)ccc(O[C@@H]3O[C@H](CO)[C@@H](O)[C@H](O)[C@H]3O)c21` (some centres undefined), the result in experiment [1] and in experiment [2] was inactive. The Activity is 27.7% in experiment [3]; 17.5% in [4]; 79.9% in experiment [6]; 43% in experiment [7]; 5.6% in experiment [8].

Regarding `COC(=O)CCC(C(=O)O)=C(C)C`, the inhibition in [9] was -8.6%. Also, the Activity in experiment [3] came out at 3.4%; in experiment [6], 35.1%; in experiment [7], 10.3%.

Regarding `Cc1cc(C(C)(C)C)c(O)c(C(C)(C)C)c1`, the inhibition in [9] was determined as 36.2%; in experiment [5] it was 43.9%. Moreover, the Activity in [3] stood at 41.1%; in [4] it was 24.2%; in experiment [6] it was 89.8%; in experiment [7], 63.8%; in [8], 6%.

Turning to `OC[C@H]1O[C@@H](Oc2ccc(O)cc2)[C@H](O)[C@@H](O)[C@@H]1O`, the Activity in experiment [3] is 23.5%; in experiment [4] it was 18.3%; in experiment [6], 78.6%; in experiment [7] it was 52.6%; in [8], 1.9%.

In the case of `COC(=O)C(CCC(=O)O)=C(C)C`, the inhibition in [9] was -8.6%. Moreover, the Activity in experiment [3] was determined as 3.4%; in [6], 35.1%; in experiment [7], 10.3%.

For the compound `C=C(C)C1Cc2c(O)ccc(O)c21` (centres undefined), the outcome in [1] and in experiment [2] was inactive. In addition, the inhibition came to 13.9% in [9] and 35.5% in [5]. Also, the Activity in experiment [3] is 90%; in experiment [4] it was 85.5%; in experiment [6], 90.1%; in experiment [7], 90%; in experiment [8] it was 26%.

These data come from ChEMBL document CHEMBL1150128, “New antioxidant hydroquinone derivatives from the algicolous marine fungus Acremonium sp” (J Nat Prod, 2002).
